CASP6 VEID inh: inhibitors of human caspase-6. 350,000 tested, 0.53% active. AID 686996. purified caspase-6, Z-VEID-R110 cleavage fluorescence. P55212. inhibition, % at 12.5 µM;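 active means mean inhibition across replicates at least about 35%, with every replicate also reaching that limit, limit read from the data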;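 further: 0% = median of neutral control wells and 100% = no fluorescence left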
UHRF1 binding: human UHRF1 methylated DNA binding inhibitors; Q96T88; UHRF1 binding to methylated oligo, TR-FRET; inhibition, % at 4.4 µM; 370,000 tested, 0.75% active; AID 687016; in the data active means inhibition above about 21%;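 further: UHRF1 SRA domain binding a hemimethylated CpG hairpin DNA probe; 0% = median of test compound wells and 100% = reference inhibitor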
Target sequence (Q96T88 whole entry, looked up, the tested form may be a part): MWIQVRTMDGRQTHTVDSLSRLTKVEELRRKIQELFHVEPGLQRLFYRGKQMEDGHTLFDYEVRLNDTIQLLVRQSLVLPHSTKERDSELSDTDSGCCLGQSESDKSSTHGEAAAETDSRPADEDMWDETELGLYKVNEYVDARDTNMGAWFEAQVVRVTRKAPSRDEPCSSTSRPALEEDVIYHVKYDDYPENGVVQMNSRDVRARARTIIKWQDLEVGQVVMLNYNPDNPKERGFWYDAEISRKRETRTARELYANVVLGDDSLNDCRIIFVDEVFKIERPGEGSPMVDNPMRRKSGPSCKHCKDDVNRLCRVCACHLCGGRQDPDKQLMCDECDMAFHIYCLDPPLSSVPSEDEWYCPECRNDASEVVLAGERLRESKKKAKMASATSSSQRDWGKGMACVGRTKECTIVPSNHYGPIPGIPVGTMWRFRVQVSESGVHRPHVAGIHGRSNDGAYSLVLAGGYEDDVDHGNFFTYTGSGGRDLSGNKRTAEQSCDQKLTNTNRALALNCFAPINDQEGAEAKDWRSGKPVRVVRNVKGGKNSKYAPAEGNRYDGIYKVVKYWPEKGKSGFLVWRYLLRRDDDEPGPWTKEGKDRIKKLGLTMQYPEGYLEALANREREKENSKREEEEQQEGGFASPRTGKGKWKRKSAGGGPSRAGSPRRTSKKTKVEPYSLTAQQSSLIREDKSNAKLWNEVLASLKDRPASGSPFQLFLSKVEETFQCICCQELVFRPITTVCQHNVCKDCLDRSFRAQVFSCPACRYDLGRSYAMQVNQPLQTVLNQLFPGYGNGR
NSD2 HMT inh: NSD2 (human) methyltransferase inhibition; O96028; 310,000 tested, 0.54% active; NSD2 peptide methylation, AlphaScreen, 120 min; AID 743445; inhibition, % at 12.5 µM; in the data active means inhibition above about 50%
TDP2 inh: blocks human TDP2 phosphodiesterase activity. AID 720702. inhibition, % at 12.8 µM. 370,000 tested, 0.34% active. recombinant TDP2, T5PNP hydrolysis, p-nitrophenol absorbance 415 nm;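 active means inhibition above the mean of all tested compounds plus 3 SD, set per campaign, cut at about 25% in these data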;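 further: 0% = DMSO with enzyme and 100% = buffer with substrate but no TDP2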
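test system = human TDP2 enzyme | input = TDP2 enzyme at 120 nM final | medium = 50 mM Tris-HCl pH 7.5 with Mg2+, KCl, DTT, BSA | also added = T5PNP substrate, 5 mM | times = 2 h at 37 °C | technique = epi absorbance | benchmarks = high control without enzyme, low control DMSO plus TDP2 | replication = each compound tested once, singlicate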
LEDGF integ inh: blocks HIV-1 LEDGF/p75-dependent DNA integration | TR-FRET IN-LEDGF/p75 DNA integration, Eu/Cy5 | inhibition, % at 3.7 µM | 370,000 tested, 0.64% active;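 active means inhibition above the screen-wide mean plus 3 SD, cut at about 13% in these data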;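 further: signal is the Cy5 over europium emission ratio at 671 and 618 nm; 0% = plate median of compound wells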
MBD2 DNA inh: inhibitors of human MBD2 binding to methylated oligonucleotide; Q9UBB5; TR-FRET; inhibition, % at 4.4 µM; 370,000 tested, 0.31% active; AID 686964; in the data active means inhibition above about 13%
CASP1 counter: selectivity counter-screen: inhibitors of human caspase-1. shares compounds with CASP6 VEID inh. purified caspase-1, Z-YVAD-R110 cleavage fluorescence. activity change, negative = inhibition, % at 35 µM. 100 tested, under 10 active;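 active means compounds lowering fluorescence whose fitted half-maximal concentration is no more than twice their top tested dose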
TDP2 confirm: human TDP2 inhibition, confirmation; shares compounds with TDP2 inh; recombinant human TDP2, absorbance read-out; inhibition, % at 12.8 µM; 1,100 tested, 22% active; AID 743263; in the data active means inhibition above about 25%;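 further: 0% = vehicle with enzyme and 100% = no enzyme buffer only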
IN multimer up: HIV-1 integrase multimerization activation, counter-screen | shares compounds with LEDGF integ inh | TR-FRET HIV-1 integrase multimerization, biochemical | activation, % at 7.7 µM | 2,000 tested, 17% active | AID 1053131; in the data active means activation above about 8.9%
TRFRET interf: counter-screen for LEDGF/p75 integration inhibitors: TR-FRET optical interference | shares compounds with LEDGF integ inh | TR-FRET optical interference counterscreen, HIV-1 IN multimerization | inhibition, % at 7.7 µM | 2,000 tested, under 10 active | AID 1053135;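 active means inhibition above the mean over all tested compounds plus 3 SD, which no compound reached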;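 further: 0% = integrase with antibodies and DMSO and 100% = antibodies without integrase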
LEDGF integ conf: confirmation of HIV-1 LEDGF/p75-dependent integration inhibitors | shares compounds with LEDGF integ inh | TR-FRET LEDGF/p75-dependent HIV-1 integration, biochemical | inhibition, % at 3.7 µM | 2,000 tested, 36% active; in the data active means inhibition above about 14%
Alpha artifact: counter-screen for NSD2 inhibitors: AlphaScreen artifacts | AlphaScreen artifact counterscreen, preloaded methylated H4 peptide | 1,500 tested, 9.4% active | AC35, µM (highest dose often 10 µM), inactives show at the highest dose activity change, negative = signal loss | AID 1053174 | shares compounds with NSD2 HMT inh; call rule not given here
Numbers without * were called inactive; x = no result given. Shown are actives, neighbours in structure and some others; about 1.8% of the full set was active somewhere.

SMILES | CASP6 VEID inh | UHRF1 binding | NSD2 HMT inh | TDP2 inh | LEDGF integ inh | MBD2 DNA inh | CASP1 counter | TDP2 confirm | IN multimer up | TRFRET interf | LEDGF integ conf | others
CN(CC(=O)Nc1cccc(F)c1)CC(=O)Nc1cccc2ccccc12 | 3.1 | 1.6 | -2.4 | -18.5 | 6.2 | -4.8 | x | x | x | x | x
CCCOC(=O)Nc1nc2ccccc2o1 | x | -0.4 | 3.9 | -5.4 | 0.6 | -1.7 | x | x | x | x | x
CNC[C@@H]1Oc2ccc(NS(=O)(=O)c3ccccc3)cc2CC(=O)N([C@@H](C)CO)C[C@H]1C | -0.6 | x | x | x | x | x | x | x | x | x | x
COc1ccccc1NC(=O)COC(=O)c1ccc([N+](=O)[O-])s1 | 86.9* | 1.9 | 0.8 | 31.6* | 16.6* | 5.2 | -0.2 | 24.2 | 0.3 | -1.5 | 44.3*
O=C1CN(C(=O)COC(=O)c2ccc([N+](=O)[O-])s2)c2ccccc2N1 | x | x | 59.8* | x | x | x | -1.4 | x | x | x | x | Alpha artifact=-5.8%
CN(CC(=O)Nc1ccccc1Cl)C(=O)COC(=O)c1ccc([N+](=O)[O-])s1 | 99.4* | -2.1 | 77.6* | 29.6* | 10.0 | -1.7 | -3.8 | 18.9 | x | x | x | Alpha artifact=-4.3%
Nc1cc(S(=O)(=O)O)cc([N+](=O)[O-])c1O | 59.4* | 80.7* | 87.4* | 50.4* | 44.5* | 10.2 | -2.9 | 3.1 | x | x | x | Alpha artifact=-5.5%
COc1ccc(OC)c(Nc2cc3ccccc3c(=O)[nH]2)c1 | 99.0* | 1.0 | x | 67.7* | 17.2* | -5.3 | 23.0 | 60.7* | 5.5 | -19.6 | 64.6*
Oc1cc(NCCc2cccnc2)cc2cccnc12 | 48.8* | -12.0 | x | 15.4 | 18.0* | -9.9 | 4.7 | x | 2.3 | -11.3 | 20.8*
O=C1CC(c2ccc(O)cc2)Oc2cc(O)cc(O)c21 (stereo not drawn) | 0.9 | -1.2 | x | 9.2 | 3.7 | -0.3 | x | x | x | x | x
Nc1ccc(Nc2ccccc2)c(S(=O)(=O)O)c1 | 85.7* | 19.5 | 93.7* | -5.8 | 18.7* | 2.1 | -8.4 | x | 10.5* | -52.8 | 10.7
O=C(CC1CC1)N1[C@H](CO)[C@@H](c2ccccc2)C12CN(Cc1cc(F)ccc1F)C2 | 5.2 | x | x | x | x | x | x | x | x | x | x
COc1cc(C=C2C(=O)c3ccccc3C2=O)ccc1OCC(=O)N1CCOCC1 | x | x | 4.4 | x | x | x | x | x | x | x | x
CN(Cc1ccccc1)C(=O)c1[nH]cnc1C(=O)Nc1ccccc1 | 1.2 | 0.5 | x | 9.2 | 1.5 | 0.3 | x | x | x | x | x
O=C1/C(=C/c2ccccc2)SC(=S)N1C1CCS(=O)(=O)C1 (stereo not drawn) | 3.0 | -1.7 | x | 8.0 | 0.5 | -5.8 | x | x | x | x | x
Nc1c(O)cccc1C(=O)O | 56.3* | 20.3 | x | 19.7 | 38.1* | 8.1 | 3.8 | x | 7.5 | -37.9 | 21.2*
COC1=C(Nc2ccc(O)cc2)C(=O)c2ccccc2C1=O | 14.1 | -22.6 | 46.2 | 47.5* | 5.8 | -24.0 | x | 6.5 | x | x | x
O=C(Nc1cccc2nsnc12)c1ccc(-c2ccc(Br)cc2)o1 | x | -1.9 | 36.9 | 24.6* | 10.5 | -8.4 | x | 4.7 | x | x | x
N#Cc1ccc(-c2ccc3c(c2)[C@H]2[C@H](CCN2C(=O)c2ccccc2F)[C@@H](CO)N3)cc1 | -3.3 | x | x | x | x | x | x | x | x | x | x
